Active and inactive are the calls of the source. The calls are words filed in the database; no cut-off is given here.
Legend:
NCI/ADR-RES = assay: Cytotoxicity against human NCI/ADR-RES cells after 48 hrs by sulforhodamine B assay; type: functional
Summary of the method: (§1)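 Run by the NCI 60-cell-line screen. A one-dose pre-test was done first, followed by the main test over a 5-log dose range (10^-4 to 10^-8 M). Results are reported as log molar GI50 (50% net growth inhibition), TGI (total growth inhibition) and LC50 (50% net cell death), with mean-graph midpoints across all lines.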

SW-620 = assay: Cytotoxicity against human SW620 cells after 48 hrs by sulforhodamine B assay; type: functional; conditions: SW-620, 48 h
Summary of the method: (§2)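 NCI 60-cell-line panel screen of human tumor lines: a one-dose pre-test, then the main test over a 5-log range (10^-4–10^-8 M). GI50, TGI and LC50 are reported as log molar concentrations for 50% net growth inhibition, total growth inhibition and 50% net cell death. Mean graph midpoints are also calculated.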

K562 = assay: Cytotoxicity against human K562 cells after 48 hrs by sulforhodamine B assay; type: functional; conditions: K562, 48 h; summary of the method: as §1
HCC 2998 = assay: Cytotoxicity against human HCC2998 cells after 48 hrs by sulforhodamine B assay; type: functional; conditions: HCC 2998, 48 h; summary of the method: as §1
NCI-H522 = assay: Cytotoxicity against human NCI-H522 cells after 48 hrs by sulforhodamine B assay; type: functional; conditions: NCI-H522, 48 h; summary of the method: as §1
TK-10 = assay: Cytotoxicity against human TK10 cells after 48 hrs by sulforhodamine B assay; type: functional; conditions: TK-10, 48 h; summary of the method: as §2
MCF7 [1] = assay: Cell cycle arrest in human MCF7 cells assessed as accumulation at G0 phase at 5 uM after 24 hrs using propidium iodide staining by flow cytometry relative to control; type: functional
Summary of the method: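 MCF-7 cells were seeded at 5×10^5 per 60 mm dish and grown 24 h. They were then exposed to 5 uM compound for a further 24 h, with untreated control cells alongside. Cells were trypsinised, fixed in ice-cold 70% ethanol (4 °C, 30 min), treated with 1 mg/ml RNase A (37 °C, 30 min) and stained with propidium iodide/citrate/Triton solution. DNA content was read by flow cytometry on 20,000 events.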

Malme-3M = assay: Cytotoxicity against human MALME-3M cells after 48 hrs by sulforhodamine B assay; type: functional
Summary of the method: (§3)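 Run by the NCI 60 human tumour cell line screen. A one-dose pre-test across sixty lines came first. The main test then used a 5-log dose range (10^-4–10^-8 M). Values derived per cell line were GI50 (log molar concentration for 50% net growth inhibition), TGI (total growth inhibition) and LC50 (50% net cell death).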

NCI-H460 = assay: Cytotoxicity against human NCI-H460 cells after 48 hrs by sulforhodamine B assay; type: functional; conditions: NCI-H460, 48 h; summary of the method: as §1
T47D = assay: Cytotoxicity against human T47D cells after 48 hrs by sulforhodamine B assay; type: functional; summary of the method: as §2
MCF7 [2] = assay: Reduction of cyclin B expression in human MCF7 cells at 5 uM after 24 hrs by Western blotting; type: functional, cell-based
Summary of the method: (§4)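 MCF-7 cells, kept in DMEM with 10% fetal calf serum at 37 °C under 5% CO2, treated 24 h. Lysis in ice-cold RIPA with protease inhibitors; Bradford quantitation; 30 µg protein per lane on 12% SDS-PAGE, then PVDF. Primary antibodies (1:500) at 4 °C overnight; HRP secondary (1:2000); chemiluminescence detection; β-actin loading control.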

IGROV-1 = assay: Cytotoxicity against human IGROV1 cells after 48 hrs by sulforhodamine B assay; type: functional; conditions: IGROV-1, 48 h; summary of the method: as §1
MCF7 [3] = assay: Reduction of CDK1 expression in human MCF7 cells at 5 uM after 24 hrs by Western blotting; type: functional, cell-based; summary of the method: as §4
SK-OV-3 = assay: Cytotoxicity against human SKOV3 cells after 48 hrs by sulforhodamine B assay; type: functional; conditions: SK-OV-3, 48 h; summary of the method: as §1
HCT-116 = assay: Cytotoxicity against human HCT116 cells after 48 hrs by sulforhodamine B assay; type: functional; conditions: HCT-116, 48 h; summary of the method: as §1
EKVX = assay: Cytotoxicity against human EKVX cells after 48 hrs by sulforhodamine B assay; type: functional; summary of the method: as §3
SK-MEL-2 = assay: Cytotoxicity against human SK-MEL-2 cells after 48 hrs by sulforhodamine B assay; type: functional; conditions: SK-MEL-2, 48 h; summary of the method: as §1
HOP-62 = assay: Cytotoxicity against human HOP62 cells after 48 hrs by sulforhodamine B assay; type: functional; conditions: HOP-62, 48 h; summary of the method: as §1
OVCAR-3 = assay: Cytotoxicity against human OVCAR3 cells after 48 hrs by sulforhodamine B assay; type: functional; conditions: OVCAR-3, 48 h; summary of the method: as §1
BT-549 = assay: Cytotoxicity against human BT549 cells after 48 hrs by sulforhodamine B assay; type: functional; conditions: BT-549, 48 h; summary of the method: as §1
SK-MEL-5 = assay: Cytotoxicity against human SK-MEL-5 cells after 48 hrs by sulforhodamine B assay; type: functional; conditions: SK-MEL-5, 48 h; summary of the method: as §1
[4] = Cytotoxicity against human Hs 578T cells after 48 hrs by sulforhodamine B assay; type: functional; summary of the method: as §1
U-251 = assay: Cytotoxicity against human U251 cells after 48 hrs by sulforhodamine B assay; type: functional; conditions: U-251, 48 h; summary of the method: as §2
NCI-H322M = assay: Cytotoxicity against human NCI-H322M cells after 48 hrs by sulforhodamine B assay; type: functional; summary of the method: as §1
Tubulin (Homo sapiens) = Tubulin (Homo sapiens) (UniProt P68371+Q9H4B7+P0DPH7+P68366+Q13509+Q71U36+P04350+Q3ZCM7+P07437+P68363+Q9BQE3+Q6PEY2+Q13885+Q9BVA1+Q9BUF5); assay: Inhibition of tubulin polymerization in human MCF7 cells assessed as disrupted microtubule organization at 5 uM after 48 hrs by microscopic analysis; type: cell-based
Summary of the method: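 MCF-7 cells on coverslips incubated 48 h with or without compound. Fixed in 3% paraformaldehyde/0.02% glutaraldehyde, permeabilized in -20 °C methanol, blocked with 1% BSA. Stained with mouse monoclonal anti-tubulin and FITC secondary; confocal imaging to judge microtubule network integrity.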

[5] = read-out: pLC50 (the source's name) (converted)

COc1cc(C2NC(=O)c3ccccc3N2)ccc1OCCCCCOc1c(OC)cc(C2=NOC(c3cc(OC)c(OC)c(OC)c3)C2)cc1OC (centres undefined)
GI50 (NCI/ADR-RES): 15.1 µM
CC50 (NCI/ADR-RES; [5]): > 100 µM
TGI (NCI/ADR-RES; read-out: pTGI): > 100 µM
GI50 (SW-620): 10.2 µM
CC50 (SW-620; [5]): > 100 µM
TGI (SW-620; read-out: pTGI): > 100 µM
GI50 (K562): 0.501 µM
CC50 (K562; [5]): > 100 µM
TGI (K562; read-out: pTGI): > 100 µM
GI50 (HCC 2998): 19.1 µM
CC50 (HCC 2998; [5]): > 100 µM
TGI (HCC 2998; read-out: pTGI (converted)): 52.5 µM
GI50 (NCI-H522): 10.7 µM
CC50 (NCI-H522; [5]): 93.3 µM
TGI (NCI-H522; read-out: pTGI (converted)): 31.6 µM
GI50 (TK-10): > 100 µM
CC50 (TK-10; [5]): > 100 µM
TGI (TK-10; read-out: pTGI): > 100 µM
Activity (MCF7 [1]): 1.57%
CC50 (Malme-3M; [5]): > 100 µM
TGI (Malme-3M; read-out: pTGI): > 100 µM
GI50 (NCI-H460): 13.5 µM
CC50 (NCI-H460; [5]): > 100 µM
TGI (NCI-H460; read-out: pTGI (converted)): 60.3 µM
GI50 (T47D): 0.191 µM
CC50 (T47D; [5]): > 100 µM
TGI (T47D; read-out: pTGI): > 100 µM
Activity (MCF7 [2]): Active
GI50 (IGROV-1): 1.12 µM
CC50 (IGROV-1; [5]): > 100 µM
TGI (IGROV-1; read-out: pTGI (converted)): 50.1 µM
Activity (MCF7 [3]): Active
GI50 (SK-OV-3): 25.1 µM
CC50 (SK-OV-3; [5]): > 100 µM
TGI (SK-OV-3; read-out: pTGI): > 100 µM
GI50 (HCT-116): 0.708 µM
CC50 (HCT-116; [5]): > 100 µM
TGI (HCT-116; read-out: pTGI (converted)): 40.7 µM
CC50 (EKVX; [5]): > 100 µM
TGI (EKVX; read-out: pTGI): > 100 µM
GI50 (SK-MEL-2): 35.5 µM
CC50 (SK-MEL-2; [5]): > 100 µM
TGI (SK-MEL-2; read-out: pTGI): > 100 µM
GI50 (HOP-62): 19.1 µM
CC50 (HOP-62; [5]): > 100 µM
TGI (HOP-62; read-out: pTGI (converted)): 81.3 µM
GI50 (OVCAR-3): 12.9 µM
CC50 (OVCAR-3; [5]): > 100 µM
TGI (OVCAR-3; read-out: pTGI (converted)): 63.1 µM
CC50 (BT-549; [5]): > 100 µM
TGI (BT-549; read-out: pTGI): > 100 µM
GI50 (SK-MEL-5): 0.112 µM
CC50 (SK-MEL-5; [5]): 0.933 µM
TGI (SK-MEL-5; read-out: pTGI (converted)): 0.324 µM
GI50 [4]: 16.6 µM
CC50 [4, 5]: > 100 µM
TGI ([4]; read-out: pTGI): > 100 µM
GI50 (U-251): 15.1 µM
CC50 (U-251; [5]): > 100 µM
TGI (U-251; read-out: pTGI): > 100 µM
GI50 (NCI-H322M): > 100 µM
CC50 (NCI-H322M; [5]): > 100 µM
TGI (NCI-H322M; read-out: pTGI): > 100 µM
inhibition (Tubulin (Homo sapiens)): Active
